Data on 21 molecules can be found in ChEMBL document CHEMBL2434840, “Discovery of 4-amino-2-(thio)phenol derivatives as novel protein kinase and angiogenesis inhibitors for the treatment of cancer: synthesis and biological evaluation. Part II” (Eur J Med Chem, 2013).

Structures are written as SMILES. Active and inactive are the calls of the source. No cut-off for these calls is given here.

For assay [1], the target named is T1, RAC-alpha serine/threonine-protein kinase (Homo sapiens, UniProt P31749). The assay can be described thus: Inhibition of AKT (unknown origin) at 10 uM after 30 mins by fluorescence assay relative to control. The method in brief: (§1)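 Enzyme plus compound (10 μM screen) or water in Hepes/Tris pH 7.4, EGTA/Tris, MgCl2, DTT and 0.008% Tween 20. Substrate and ATP started the reaction, 30 min at room temperature. EDTA stop, then europium-labelled anti-phospho-PT66 antibody for 60 min and TR-FRET read. Basal wells had no enzyme. Percent inhibition of control activity; staurosporine reference; duplicate.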

Assay [2] has as its target ALK tyrosine kinase receptor (Homo sapiens) (UniProt Q9UM73). The assay can be described thus: Inhibition of ALK (unknown origin) at 10 uM after 30 mins by fluorescence assay relative to control. The method in brief:
as §1

Assay [3] has as its target Vascular endothelial growth factor receptor 2 (Homo sapiens) (UniProt P35968). The assay can be described thus: Inhibition of VEGFR2 (unknown origin) phosphorylation at 5 ug/mL by cell-based Western blotting analysis. In general terms: Immunoblotting shows a protein as a band on a membrane.
For assay [4] the target is unchanged. The assay can be described thus: Inhibition of VEGFR2 (unknown origin) phosphorylation at 1 ug/mL by cell-based Western blotting analysis.
The test system of assay [5] is Thoracic aorta. The assay can be described thus: Antiangiogenic activity in Sprague-Dawley rat thoracic aorta rings assessed as reduction of microvessel outgrowth at 10 uM treated every other day for 6 days by Matrigel assay. The assay is classed as functional, tissue-based. In outline:
(§2)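 Aortas were taken from male Sprague Dawley rats aged 8–10 weeks and cleaned of fibroadipose tissue. 1-mm rings were embedded between two 100 μL Matrigel layers and set 30 min at 37 °C, 5% CO2. Compound, pazopanib or 0.5% DMSO vehicle was added every other day for 6 days. Outgrowth was photographed on day 7 at ×200. Three independent experiments.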

Assay [6] relates to HUVEC. Briefly: Antiangiogenic activity in HUVEC assessed as inhibition of tube formation at 10 uM after 6 hrs by Matrigel assay. The assay is classed as functional, cell-based. The note with it: Homo sapiens. The method in brief: (§3)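 HUVECs seeded at 40,000 cells/well on Matrigel (gelled 30 min, 37 °C, 5% CO2) in M199 with 5% FBS plus compound or 0.5% DMSO vehicle; pazopanib positive control; 6 h at 37 °C, 5% CO2. Tube networks were scored by phase-contrast microscopy and photographed at ×100. Three independent experiments.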

Assay [7] relates to Thoracic aorta. The assay can be described thus: Antiangiogenic activity in Sprague-Dawley rat thoracic aorta rings assessed as reduction of microvessel outgrowth at 0.1 uM treated every other day for 6 days by Matrigel assay. The assay is classed as functional, tissue-based. In outline: as §2
For assay [8], the system named is HUVEC. Briefly: Antiangiogenic activity in HUVEC assessed as inhibition of tube formation at 0.1 uM after 6 hrs by Matrigel assay. The assay is classed as functional, cell-based. The note with it: Homo sapiens. In outline:
as §3

For assay [9], the system named is Thoracic aorta. The assay can be described thus: Antiangiogenic activity in Sprague-Dawley rat thoracic aorta rings assessed as reduction of microvessel outgrowth at 1 uM treated every other day for 6 days by Matrigel assay. The assay is classed as functional, tissue-based. The method in brief:
as §2

Assay [10] deals with Thoracic aorta. Briefly: Antiangiogenic activity in Sprague-Dawley rat thoracic aorta rings assessed as reduction of microvessel outgrowth treated every other day for 6 days by Matrigel assay. The assay is classed as functional, tissue-based. The method in brief: as §2
In assay [11] the test system is HUVEC. Briefly: Antiangiogenic activity in HUVEC assessed as inhibition of tube formation after 6 hrs by Matrigel assay. As to conditions: Homo sapiens. The assay is classed as functional, cell-based. The method in brief:
as §3

Assay [12] addresses Tyrosine-protein kinase ABL1 (Homo sapiens, UniProt P00519). The assay can be described thus: Inhibition of ABL (unknown origin) after 30 mins by fluorescence assay.
Assay [13] has as its target T1, RAC-alpha serine/threonine-protein kinase. The assay can be described thus: Inhibition of AKT (unknown origin) after 30 mins by fluorescence assay.

T1 sequence (P31749 whole entry): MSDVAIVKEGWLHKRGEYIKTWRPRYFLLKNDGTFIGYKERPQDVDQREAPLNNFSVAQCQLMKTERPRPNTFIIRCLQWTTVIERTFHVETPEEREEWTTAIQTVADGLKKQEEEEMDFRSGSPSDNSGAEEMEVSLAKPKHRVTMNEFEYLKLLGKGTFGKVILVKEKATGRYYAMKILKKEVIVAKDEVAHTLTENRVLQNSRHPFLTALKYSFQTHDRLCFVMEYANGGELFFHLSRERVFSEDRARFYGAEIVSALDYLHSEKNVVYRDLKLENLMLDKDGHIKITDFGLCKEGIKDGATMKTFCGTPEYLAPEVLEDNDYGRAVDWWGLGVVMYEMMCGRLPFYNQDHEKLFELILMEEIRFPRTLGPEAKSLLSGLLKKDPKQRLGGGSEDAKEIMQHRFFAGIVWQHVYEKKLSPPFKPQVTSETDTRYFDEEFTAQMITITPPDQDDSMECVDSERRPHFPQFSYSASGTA
ALK tyrosine kinase receptor (Homo sapiens), sequence (Q9UM73 19-1620 limits assumed): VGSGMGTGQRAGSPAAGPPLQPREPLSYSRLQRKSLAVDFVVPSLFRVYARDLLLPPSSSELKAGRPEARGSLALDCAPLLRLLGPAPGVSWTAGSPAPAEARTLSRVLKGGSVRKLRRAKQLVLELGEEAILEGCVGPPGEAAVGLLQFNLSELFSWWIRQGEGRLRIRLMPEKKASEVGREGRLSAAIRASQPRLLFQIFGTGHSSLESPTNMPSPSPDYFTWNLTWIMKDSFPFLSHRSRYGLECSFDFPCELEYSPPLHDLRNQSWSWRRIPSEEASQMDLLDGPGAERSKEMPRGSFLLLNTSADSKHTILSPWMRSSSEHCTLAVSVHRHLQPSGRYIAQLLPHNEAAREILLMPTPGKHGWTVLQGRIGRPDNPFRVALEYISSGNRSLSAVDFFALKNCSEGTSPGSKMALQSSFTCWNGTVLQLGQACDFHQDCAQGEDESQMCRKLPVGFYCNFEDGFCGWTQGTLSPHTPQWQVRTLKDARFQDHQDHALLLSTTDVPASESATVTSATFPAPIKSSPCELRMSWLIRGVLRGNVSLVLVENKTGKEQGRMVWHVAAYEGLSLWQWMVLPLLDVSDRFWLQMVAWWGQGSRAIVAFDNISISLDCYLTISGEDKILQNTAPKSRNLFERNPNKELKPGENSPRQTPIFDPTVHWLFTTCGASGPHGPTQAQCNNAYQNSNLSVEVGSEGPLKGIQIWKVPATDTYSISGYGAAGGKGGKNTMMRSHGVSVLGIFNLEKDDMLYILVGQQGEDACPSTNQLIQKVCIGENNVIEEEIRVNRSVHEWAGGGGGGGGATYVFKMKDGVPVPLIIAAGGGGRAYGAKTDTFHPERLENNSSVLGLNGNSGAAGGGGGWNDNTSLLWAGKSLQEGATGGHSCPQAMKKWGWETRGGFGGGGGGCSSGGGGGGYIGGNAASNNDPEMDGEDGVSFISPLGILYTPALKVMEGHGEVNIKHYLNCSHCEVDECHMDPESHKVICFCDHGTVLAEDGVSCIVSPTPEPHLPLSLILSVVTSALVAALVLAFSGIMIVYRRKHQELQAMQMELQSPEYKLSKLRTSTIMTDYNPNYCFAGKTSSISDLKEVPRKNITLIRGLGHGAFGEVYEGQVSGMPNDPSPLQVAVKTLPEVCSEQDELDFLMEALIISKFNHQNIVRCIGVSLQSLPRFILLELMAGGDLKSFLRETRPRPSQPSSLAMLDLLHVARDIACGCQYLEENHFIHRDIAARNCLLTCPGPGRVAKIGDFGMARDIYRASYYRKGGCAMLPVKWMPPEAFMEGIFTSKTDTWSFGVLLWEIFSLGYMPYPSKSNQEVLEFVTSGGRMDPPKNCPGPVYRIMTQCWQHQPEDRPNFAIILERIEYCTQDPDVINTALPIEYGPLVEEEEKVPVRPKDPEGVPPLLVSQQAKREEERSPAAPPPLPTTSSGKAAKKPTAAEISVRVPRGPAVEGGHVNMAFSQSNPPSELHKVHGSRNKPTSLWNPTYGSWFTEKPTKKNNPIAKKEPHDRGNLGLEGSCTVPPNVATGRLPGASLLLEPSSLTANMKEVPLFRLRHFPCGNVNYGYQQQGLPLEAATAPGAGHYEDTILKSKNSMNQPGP
Vascular endothelial growth factor receptor 2 (Homo sapiens), sequence (P35968 whole entry): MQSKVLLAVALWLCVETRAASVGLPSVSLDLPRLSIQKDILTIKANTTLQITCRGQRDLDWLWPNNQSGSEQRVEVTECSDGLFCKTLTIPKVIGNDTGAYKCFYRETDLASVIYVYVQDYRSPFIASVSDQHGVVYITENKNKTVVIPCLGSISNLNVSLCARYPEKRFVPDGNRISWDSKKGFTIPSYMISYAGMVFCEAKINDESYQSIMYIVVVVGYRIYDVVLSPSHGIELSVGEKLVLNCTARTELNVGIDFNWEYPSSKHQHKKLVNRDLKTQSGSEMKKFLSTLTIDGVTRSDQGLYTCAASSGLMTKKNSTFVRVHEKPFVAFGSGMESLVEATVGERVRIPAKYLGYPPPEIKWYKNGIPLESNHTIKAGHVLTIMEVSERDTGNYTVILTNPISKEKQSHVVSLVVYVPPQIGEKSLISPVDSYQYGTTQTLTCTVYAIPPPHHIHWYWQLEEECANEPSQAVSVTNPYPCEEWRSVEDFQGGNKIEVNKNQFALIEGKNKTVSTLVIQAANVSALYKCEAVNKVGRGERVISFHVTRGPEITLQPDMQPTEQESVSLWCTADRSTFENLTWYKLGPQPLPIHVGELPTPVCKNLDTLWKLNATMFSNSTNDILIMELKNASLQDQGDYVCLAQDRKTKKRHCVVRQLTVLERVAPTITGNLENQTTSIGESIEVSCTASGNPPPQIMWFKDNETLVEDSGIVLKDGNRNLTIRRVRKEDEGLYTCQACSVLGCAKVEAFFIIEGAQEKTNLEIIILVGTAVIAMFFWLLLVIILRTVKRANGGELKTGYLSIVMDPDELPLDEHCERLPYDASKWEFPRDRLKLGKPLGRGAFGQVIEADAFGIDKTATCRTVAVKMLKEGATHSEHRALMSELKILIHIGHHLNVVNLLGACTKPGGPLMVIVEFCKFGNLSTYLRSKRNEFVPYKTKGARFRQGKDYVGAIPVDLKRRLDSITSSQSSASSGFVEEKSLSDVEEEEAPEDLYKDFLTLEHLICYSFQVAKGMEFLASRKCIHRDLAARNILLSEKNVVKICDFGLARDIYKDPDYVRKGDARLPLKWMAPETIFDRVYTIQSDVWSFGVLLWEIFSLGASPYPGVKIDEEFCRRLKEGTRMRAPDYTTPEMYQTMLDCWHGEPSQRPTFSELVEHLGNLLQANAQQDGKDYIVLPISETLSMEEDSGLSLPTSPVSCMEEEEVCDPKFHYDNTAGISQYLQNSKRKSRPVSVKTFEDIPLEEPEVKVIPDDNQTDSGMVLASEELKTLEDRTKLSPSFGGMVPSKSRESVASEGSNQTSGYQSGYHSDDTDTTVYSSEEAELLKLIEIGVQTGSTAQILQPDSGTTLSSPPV
Tyrosine-protein kinase ABL1, sequence (P00519 whole entry): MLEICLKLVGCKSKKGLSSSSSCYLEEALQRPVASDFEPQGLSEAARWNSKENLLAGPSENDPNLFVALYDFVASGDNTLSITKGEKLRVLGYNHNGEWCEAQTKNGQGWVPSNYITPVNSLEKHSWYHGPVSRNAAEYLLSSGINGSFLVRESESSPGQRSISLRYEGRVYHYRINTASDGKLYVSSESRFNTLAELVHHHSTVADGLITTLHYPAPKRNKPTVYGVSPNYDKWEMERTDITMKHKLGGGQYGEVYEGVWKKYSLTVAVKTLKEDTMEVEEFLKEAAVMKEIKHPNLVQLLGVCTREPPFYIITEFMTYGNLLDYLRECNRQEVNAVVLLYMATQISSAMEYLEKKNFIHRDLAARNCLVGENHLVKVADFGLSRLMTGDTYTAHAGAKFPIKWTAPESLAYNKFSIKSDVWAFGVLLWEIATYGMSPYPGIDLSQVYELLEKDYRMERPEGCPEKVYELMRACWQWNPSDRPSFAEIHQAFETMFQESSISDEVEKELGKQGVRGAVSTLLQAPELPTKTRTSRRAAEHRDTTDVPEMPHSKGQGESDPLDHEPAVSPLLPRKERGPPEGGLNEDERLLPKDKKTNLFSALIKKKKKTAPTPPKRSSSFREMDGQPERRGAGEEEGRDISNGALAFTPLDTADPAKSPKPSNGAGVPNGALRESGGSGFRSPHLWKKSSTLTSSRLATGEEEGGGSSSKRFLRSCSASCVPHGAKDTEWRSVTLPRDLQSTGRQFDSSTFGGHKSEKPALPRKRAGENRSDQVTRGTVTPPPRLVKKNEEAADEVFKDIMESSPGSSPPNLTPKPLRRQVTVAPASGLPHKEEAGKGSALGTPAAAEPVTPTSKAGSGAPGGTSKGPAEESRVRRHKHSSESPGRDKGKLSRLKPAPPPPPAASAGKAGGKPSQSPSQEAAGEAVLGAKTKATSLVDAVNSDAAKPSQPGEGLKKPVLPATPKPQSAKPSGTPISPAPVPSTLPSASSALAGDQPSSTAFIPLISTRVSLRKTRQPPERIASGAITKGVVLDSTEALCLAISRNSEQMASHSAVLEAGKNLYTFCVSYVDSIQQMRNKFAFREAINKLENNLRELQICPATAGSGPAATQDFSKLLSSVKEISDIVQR

As to `Cc1nnc(Sc2cc(NS(=O)(=O)c3ccc([N+](=O)[O-])cc3)ccc2O)s1`, the results for the inhibition in assay [1] and in assay [2] were 14.2% and 21.8%, respectively.

As for `Cc1ccc(S(=O)(=O)Nc2ccc(O)c(Sc3nc[nH]n3)c2)cc1`, the inhibition in [1] came to 29.8%; in [2] it was 15.3%.

Regarding `O=S(=O)(Nc1ccc(O)c(Sc2ncn[nH]2)c1)c1c(Cl)cccc1Cl`, the figures for the inhibition in assay [1] and in assay [2] were 48.4% and 10.3%, respectively.

Take `Cn1nnnc1Sc1cc(NC(=O)c2ccc([N+](=O)[O-])cc2)ccc1O`: the inhibition in [1] amounted to 10.1%. For the same molecule, the inhibition entry in [2] was “inactive”.

For the molecule `CS(=O)(=O)Nc1ccc(O)c(Sc2ncn[nH]2)c1`, the inhibition stood at 14.3% in [1] and 15.9% in [2].

`O=S(=O)(Nc1ccc(O)c(Sc2ncn[nH]2)c1)c1ccc(Cl)cc1`: the inhibition result (in assay [3]; in assay [4]; with Thoracic aorta [5]; in the assay with HUVEC [6]; in assay [2]) was “inactive” each time. In assay [1], this molecule registered an inhibition of 56.4%.

`Cc1ccc(Nc2nccc(N(C)c3ccc4c(C)n(C)nc4c3)n2)cc1S(N)(=O)=O`: the inhibition result (in [3]; in [4]; in the assay on Thoracic aorta [7]; in the assay on HUVEC [8]) was “Active” throughout.

Take `O=[N+]([O-])c1ccc(S(=O)(=O)Nc2ccc(O)c(Sc3ncn[nH]3)c2)cc1`: the inhibition entry (in assay [3]; in assay [4]; with Thoracic aorta [9]) was “Active” each time. Also, the Activity result in the assay with Thoracic aorta [10] was “Dose-dependent effect”. In addition, the inhibition result was “Dose-dependent effect” in the assay on HUVEC [11], 100% in assay [1] and 49.4% in [2]. The IC50 worked out at 1500 nM in assay [12] and 1260 nM in assay [13].

The molecule `O=[N+]([O-])c1ccc(S(=O)(=O)Nc2ccc(O)c(Sc3ncnc4nc[nH]c34)c2)cc1` yielded an inhibition in assay [1] of 37.5%. Besides, the inhibition result in assay [2] is “inactive”.

As to `O=C(Nc1ccc(O)c(Sc2nncs2)c1)c1ccc([N+](=O)[O-])cc1`, the inhibition result in assay [1] and in assay [2] was “inactive” each time.

On to `O=S(=O)(Nc1ccc(O)c(Sc2ncn[nH]2)c1)c1ccc2ccccc2c1`, for which the inhibition result in assay [1] and in assay [2] was “inactive” in each case.

In assay [1], `CN[C@@H]1C[C@H]2O[C@@](C)([C@@H]1OC)n1c3ccccc3c3c4c(c5c6ccccc6n2c5c31)C(=O)NC4` came in with an inhibition of 96.5%.

As for `O=[N+]([O-])c1ccc(S(=O)(=O)Nc2ccc(O)c(Sc3nncs3)c2)cc1`, the inhibition in assay [1] was found to be 14.9%; in [2] it was 11.4%.

In the case of `Cn1nnnc1Sc1cc(NS(=O)(=O)c2ccc([N+](=O)[O-])cc2)ccc1O`, the inhibition in assay [1] is 11.5%. For the same molecule, the inhibition entry in [2] is “inactive”.

For `O=S(=O)(Nc1ccc(O)c(Sc2ncn[nH]2)c1)c1cccc2ccccc12`, the inhibition in [1] amounted to 20.4%; in assay [2], 10%.

Take `COc1ccc(S(=O)(=O)Nc2ccc(O)c(Sc3nc[nH]n3)c2)cc1`: the inhibition in assay [1] amounted to 12.1%; in assay [2] it was 29.5%.

The molecule `O=C(Nc1ccc(O)c(Sc2ncn[nH]2)c1)c1ccc([N+](=O)[O-])cc1` had an inhibition in [1] of 50.7%. The inhibition result in [2] was “inactive”.

Take `O=C(Nc1ccc(O)c(Sc2ncnc3nc[nH]c23)c1)c1ccc([N+](=O)[O-])cc1`: the inhibition result in assay [3] is “Active”. Further, the inhibition result in the assay on Thoracic aorta [5] and in the assay on HUVEC [6] was “inactive” throughout. In addition, the values for the inhibition in [1] and in assay [2] were 64.6% and 21.9%, respectively.

Consider `Cc1cc(C)c(S(=O)(=O)Nc2ccc(O)c(Sc3nc[nH]n3)c2)c(C)c1`, for which the inhibition in assay [1] was found to be 19.7%; in assay [2], 18%.

As for `Cc1nnc(Sc2cc(NC(=O)c3ccc([N+](=O)[O-])cc3)ccc2O)s1`, the inhibition in assay [1] was found to be 12.3%; in assay [2], 14%.

Turning to `CC(C)c1cc(C(C)C)c(S(=O)(=O)Nc2ccc(O)c(Sc3ncn[nH]3)c2)c(C(C)C)c1`, the inhibition in assay [1] amounted to 14.5%; in assay [2] it was 17.1%.

The term inhibition denotes the percentage by which the read-out fell short of the control. As usually defined, the IC50 is the midpoint of a concentration-inhibition curve. Lower therefore signals greater potency.
